These results are taken from ChEMBL document CHEMBL5029154, “Design, Synthesis, and Biological Evaluation of Organic Nitrite (NO2-) Donors as Potential Anticerebral Ischemia Agents” (J Med Chem, 2021).

Activity calls are given as the source filed them. The rule behind the calls is not given here.

Data set [1] can be described thus: Drug metabolism assessed as nitric oxide release in presence of bovine plasma at 200 uM measured after 1 hr by Griess reagent based assay. The format is ADME, cell-free, Bos taurus. Conditions: cattle. (In general: Nitrite, measured by Griess reagent, commonly stands in for NO production.)
The subject of data set [2] is Cortical neurone. Briefly: Neuroprotective activity against in OGD/R-induced Sprague-Dawley rat cortical neuron injury assessed as cell viability pretreated at 1.8 uM for 24 hrs followed by subjected to OGD for 2 hrs measured after 24 hrs under normoxic condition. The data set is classed as functional, tissue-based. In a few lines: (§1)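 Cortical neurons were isolated from SD rat cortex by enzymatic digestion, plated on poly-lysine in 10% FBS DMEM, and pretreated 24 h at 1.8 μM in basal medium with 2% B27. OGD was run in glucose/FBS-free DMEM under 1% O₂, followed by 24 h reoxygenation in 10% FBS DMEM. Viability was read by MTT; apoptosis was also assessed. Three independent experiments.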

Data set [3] in a line: Neuroprotective activity against in OGD/R-induced rat primary cortical neuron apoptosis assessed as viable cells pretreated at 1.8 uM for 24 hrs followed by subjected to OGD for 2 hrs measured after 24 hrs under normoxic condition by PI/FITC-H staining based flow cytometry (reference value: 31.55%). The data set is classed as functional. Particulars: Cortical neurone, read-out: Activity. An outline of the steps: as §1
(In general: Flow cytometry measures light scatter and fluorescence of single cells or particles in a stream.)

The test system of data set [4] is Cortical neurone. Briefly: Induction of Nrf2 protein level in OGD/R-induced rat primary cortical neuron pretreated at 1.8 uM for 24 hrs followed by subjected to OGD for 2 hrs measured after 24 hrs under normoxic condition by Western blot analysis. The format is functional, tissue-based. In a few lines:
(§2)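 Primary rat cortical neurons were pretreated with 1.8 μM compound for 24 h, given 2 h OGD, then 24 h normoxic culture. Nrf2, HO-1 and NQO1 mRNA were measured by RT-qPCR. Cytoplasmic and nuclear protein (30 μg/lane) were blotted for Nrf2, with lamin A and β-actin as references, and quantified by densitometry as the nuclear:cytoplasmic ratio. Three independent experiments, mean ± SD.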
A general note: In western blotting, separated proteins are transferred to a membrane and probed.

The nature of data set [5]: Neuroprotective activity against in OGD/R-induced rat cortical neuron apoptosis assessed as early apoptotic cells pretreated at 1.8 uM for 24 hrs followed by subjected to OGD for 2 hrs measured after 24 hrs under normoxic condition by PI/FITC-H staining based flow cytometry (reference value: 58.46%). The format is functional, Cortical neurone.
The test system of data set [6] is Cortical neurone. Briefly: Effect on Nrf2 mRNA transcript level in OGD/R-induced rat primary cortical neuron pretreated at 1.8 uM for 24 hrs followed by subjected to OGD for 2 hrs measured after 24 hrs under normoxic condition by RT-qPCR analysis. The format is functional, tissue-based. In a few lines: as §2
A short description of data set [7]: Neuroprotective activity against in OGD/R-induced rat cortical neuron apoptosis assessed as late apoptotic cells pretreated at 1.8 uM for 24 hrs followed by subjected to OGD for 2 hrs measured after 24 hrs under normoxic condition by PI/FITC-H staining based flow cytometry (reference value: 6.31%). The format is functional, Cortical neurone.
Data set [8] is described as follows: Neuroprotective activity against in OGD/R-induced rat cortical neuron apoptosis assessed as necrotic cells pretreated at 1.8 uM for 24 hrs followed by subjected to OGD for 2 hrs measured after 24 hrs under normoxic condition by PI/FITC-H staining based flow cytometry (reference value: 3.68%). The format is functional, Cortical neurone.
Data set [9] deals with Cortical neurone. Briefly: Neuroprotective activity against in OGD/R-induced rat cortical neuron cytotoxicity assessed as decrease in cell viability pretreated at 1.8 uM for 24 hrs followed by subjected to OGD for 2 hrs measured after 24 hrs under normoxic condition by MTT assay. The format is functional, tissue-based. In a few lines: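 Primary rat cortical neurons from enzymatically digested cortex, plated on poly-lysine in DMEM/10% FBS for 4 h. Pretreated 24 h in neuron basal medium with 2% B27, then glucose/FBS-free DMEM at 1% O2. Returned to 10% FBS DMEM under normoxia for 24 h. Viability by MTT; three independent experiments, mean SD.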

Data set [10] relates to Cortical neurone. Briefly: Induction of HO-1 mRNA transcript level in OGD/R-induced rat primary cortical neuron pretreated at 1.8 uM for 24 hrs followed by subjected to OGD for 2 hrs measured after 24 hrs under normoxic condition by RT-qPCR analysis. The format is functional, tissue-based. An outline of the steps: as §2
In data set [11] the test system is Cortical neurone. Briefly: Induction of NQO1 mRNA transcript level in OGD/R-induced rat primary cortical neuron pretreated at 1.8 uM for 24 hrs followed by subjected to OGD for 2 hrs measured after 24 hrs under normoxic condition by RT-qPCR analysis. The data set is classed as functional, tissue-based. In a few lines:
as §2

For the next data set, the system named is HUVEC. Briefly: Angiogenesis activity in HUVEC cells assessed as increase in tube formation at 1.8 uM measured after 8 hrs by inverted microscopy. The data set is classed as functional, cell-based. Particulars: Homo sapiens. An outline of the steps:
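Early-passage HUVECs (passages 2–6), grown in DMEM with 10% FBS, glutamine, pyruvate and antibiotics, were seeded at 8 × 10⁴ cells/well on Matrigel. They were exposed to vehicle or compound for 8 h at 37 °C, 5% CO₂. Tubes were counted under an inverted microscope.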

With `O=[N+]([O-])C/C(=C\c1ccccc1)[N+](=O)[O-]`, the Drug metabolism entry in data set [1] is “Metabolite_Detected”. Further, the result with Cortical neurone [2] was Active.

Consider `O=C1CCCC=C1C[N+](=O)[O-]`, for which the Drug metabolism result in data set [1] is recorded as “Metabolite_Detected”.

Take `N#C/C(=C\c1ccccc1)C[N+](=O)[O-]`: the Drug metabolism result in data set [1] is “Metabolite_Detected”. The result in the data set on Cortical neurone [2] was Active.

`COC(=O)/C(=C/c1ccccc1)C[N+](=O)[O-]`: in data set [1], the Drug metabolism result is listed as “Metabolite_Detected”. Also, the outcome with Cortical neurone [2] was Active.

With `O=N[O-].[Na+]` [SODIUM NITRITE], the viability at 1.8 µM in [3] was found to be 46.9%. Also, the result with Cortical neurone [4], in the data set on Cortical neurone [6] and in the data set with Cortical neurone [9] was inactive. The results for the Activity in [5], in [7] and in [8] were 50.12%, 2.47% and 0.51%, respectively.

As for `CC(C)(C)c1cc(O)ccc1O` [E319], in data set [3], the viability at 1.8 µM came out at 84%. Besides, the outcome in the data set on Cortical neurone [10], with Cortical neurone [4] and in the data set on Cortical neurone [11] was Active. The Activity is 13.91% in data set [5], 1.4% in data set [7] and 0.84% in data set [8]. The outcome in the data set on Cortical neurone [6] was inactive.

With `C/C(=C\c1ccccc1)C(=O)c1ccccc1`, the outcome in the data set with HUVEC was inactive. Further, in the data set on Cortical neurone [4], the result was Active.
